Test results taken from ChEMBL document CHEMBL3627670, “Structure-activity relationship studies of QS11, a small molecule Wnt synergistic agonist” (Bioorg Med Chem Lett, 2015).

Legend:
[1] = Synergistic agonist activity at Wnt/beta-catenin (unknown origin) expressed in Wnt-3A conditioned media stimulated with HEK293 cells incubated for 24 hrs by firefly luciferase based TOPflash reporter assay; format: cell-based; conditions: Homo sapiens, HEK293, 24 h
Outline: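 HEK293 cells stably transfected with TOPFlash reporter, stimulated with Wnt3A conditioned media plus compound for 24 h. Luciferase activity then read by Bright-Glo luminescence. EC50 (µM) derived, given as mean ± standard deviation.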

[2] = molecular target: ADP-ribosylation factor GTPase-activating protein 1 (Rattus norvegicus) (UniProt Q62848); assay: (§1) Inhibition of poly-histidine tagged full-length rat ARFGAP1 expressed in Sf9 cells assessed as remaining enzyme activity at 20 uM using purified WT ARF1 pre-loaded with [gamm-32P]-labeled GTP incubated for 5 mins before ARF1-GTP addition followed by 25 mins incubation by scintillation counting method
[3] = molecular target: ADP-ribosylation factor GTPase-activating protein 1 (Rattus norvegicus) (UniProt Q62848); assay: as §1, with “10” for “20”
[4] = tested on: HEK293; assay: Potency index, ratio of EC50 for QS11 to EC50 for test compound for synergistic agonist activity at Wnt/beta-catenin (unknown origin) expressed in Wnt-3A conditioned media stimulated with HEK293 cells incubated for 24 hrs by firefly luciferase based TOPflash reporter assay; format: cell-based; conditions: Homo sapiens

Chain of ADP-ribosylation factor GTPase-activating protein 1 (Rattus norvegicus) (Q62848 whole entry): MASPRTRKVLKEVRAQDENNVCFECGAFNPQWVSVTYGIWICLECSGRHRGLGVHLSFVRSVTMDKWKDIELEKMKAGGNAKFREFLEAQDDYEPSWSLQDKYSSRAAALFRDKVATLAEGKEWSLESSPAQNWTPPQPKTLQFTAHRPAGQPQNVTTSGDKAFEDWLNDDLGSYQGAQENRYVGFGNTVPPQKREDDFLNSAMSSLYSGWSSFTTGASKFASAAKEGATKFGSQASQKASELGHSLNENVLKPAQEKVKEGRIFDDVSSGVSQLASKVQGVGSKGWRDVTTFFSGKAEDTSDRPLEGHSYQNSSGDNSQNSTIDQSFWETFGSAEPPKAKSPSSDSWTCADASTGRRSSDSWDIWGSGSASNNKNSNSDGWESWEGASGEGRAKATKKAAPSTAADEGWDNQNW

EC50 [1] [µM]	Activity [2] [%]	Activity [3] [%]	SMILES	Ratio EC50 [4]
> 100	113	117	OC[C@H](Cc1ccccc1)Nc1nc(Oc2ccc3c(c2)CCC3)nc2c1ncn2Cc1ccccc1	–
1.9	11	24	COc1cc(OC)cc(Oc2nc(N[C@H](CO)Cc3ccccc3)c3ncn(Cc4ccc(-c5ccccc5)cc4)c3n2)c1	–
4.4	35	53	OC[C@H](Cc1ccccc1)Nc1nc(Oc2ccc3ccccc3c2)nc2c1ncn2Cc1ccc(-c2ccccc2)cc1	–
> 100	20	20	c1ccc(-c2ccc(Cn3cnc4c(NCc5cccc6ccccc56)nc(Oc5cccc6ccccc56)nc43)cc2)cc1	–
> 100	47	81	OC[C@H](Cc1ccccc1)Nc1nc(Oc2ccc3c(c2)CCC3)nc2c1ncn2Cc1ccc(-c2ccccc2F)cc1	–
> 100	33	41	FC(F)(F)c1cccc(Oc2nc(NCCc3ccccc3)c3ncn(Cc4ccc(-c5ccccc5)cc4)c3n2)c1	–
> 100	34	35	c1ccc(-c2ccc(Cn3cnc4c(NCc5cccc6ccccc56)nc(Oc5ccc6c(c5)OCO6)nc43)cc2)cc1	–
> 100	45	58	O=[N+]([O-])c1ccc(Cn2cc(Cn3cnc4c(N[C@H](CO)Cc5ccccc5)nc(Oc5ccc6c(c5)CCC6)nc43)nn2)cc1	–
> 100	40	42	OC[C@H](Cc1ccccc1)Nc1nc(Oc2ccc3c(c2)CCC3)nc2c1ncn2Cc1ccc(Oc2ccccc2)cc1	–
4.5	57	90	CC[C@@H](CO)Nc1nc(Oc2ccc3c(c2)CCC3)nc2c1ncn2Cc1ccc(-c2ccccc2)cc1	–
18	12	16	FC(F)(F)c1cccc(Oc2nc(NCc3cccc4ccccc34)c3ncn(Cc4ccc(-c5ccccc5)cc4)c3n2)c1	–
> 100	41	56	Cc1ccccc1-c1ccc(Cn2cnc3c(N[C@H](CO)Cc4ccccc4)nc(Oc4ccc5c(c4)CCC5)nc32)cc1	–
3.6	22	55	COc1ccc(Oc2nc(N[C@H](CO)Cc3ccccc3)c3ncn(Cc4ccc(-c5ccccc5)cc4)c3n2)cc1OC	–
> 100	40	46	COc1cccc(Oc2nc(NCCc3ccccc3)c3ncn(Cc4ccc(-c5ccccc5)cc4)c3n2)c1	–
3.3	29	54	COc1cccc(Oc2nc(N[C@H](CO)Cc3ccccc3)c3ncn(Cc4ccc(-c5ccccc5)cc4)c3n2)c1	–
1.5	71	98	OC[C@H](Cc1ccccc1)Nc1nc(N2CCOCC2)nc2c1ncn2Cc1ccc(-c2ccccc2)cc1	–
> 100	29	37	COc1cccc(Oc2nc(NCc3cccc4ccccc34)c3ncn(Cc4ccc(-c5ccccc5)cc4)c3n2)c1	–
6.6	24	35	OC[C@H](Cc1ccccc1)Nc1nc(Oc2cccc3ccccc23)nc2c1ncn2Cc1ccc(-c2ccccc2)cc1	–
1.5	10	33	OC[C@H](Cc1ccccc1)Nc1nc(Oc2ccc3c(c2)CCC3)nc2c1ncn2Cc1ccc(-c2ccccc2)cc1	–
> 100	57	105	OC[C@H](Cc1ccccc1)Nc1nc(Oc2ccc3c(c2)CCC3)nc2c1ncn2Cc1cn(-c2ccccc2)nn1	–
2.6	36	50	CC(c1ccc(-c2ccccc2)cc1)n1cnc2c(N[C@H](CO)Cc3ccccc3)nc(Oc3ccc4c(c3)CCC4)nc21 (some centres not stated)	–

EC50 [1] [µM]	Activity [2] [%]	Activity [3] [%]	SMILES	Ratio EC50 [4]
8.5	39	49	OC[C@H](Cc1ccccc1)Nc1nc(Oc2ccc3c(c2)OCO3)nc2c1ncn2Cc1ccc(-c2ccccc2)cc1	–
4	24	41	CC[C@@H](CO)Nc1nc(Oc2ccc3ccccc3c2)nc2c1ncn2Cc1ccc(-c2ccccc2)cc1	–
> 100	86	90	c1ccc(CCNc2nc(Oc3ccc4ccccc4c3)nc3c2ncn3Cc2ccc(-c3ccccc3)cc2)cc1	–
> 100	20	32	c1ccc(CCNc2nc(Oc3cccc4ccccc34)nc3c2ncn3Cc2ccc(-c3ccccc3)cc2)cc1	–
2.9	78	81	OC[C@H](Cc1ccccc1)Nc1nc(Oc2cccc(C(F)(F)F)c2)nc2c1ncn2Cc1ccc(-c2ccccc2)cc1	–
> 100	27	31	c1ccc(CCNc2nc(Oc3ccc4c(c3)OCO4)nc3c2ncn3Cc2ccc(-c3ccccc3)cc2)cc1	–
> 100	75	98	COc1ccc(Cn2cc(Cn3cnc4c(N[C@H](CO)Cc5ccccc5)nc(Oc5ccc6c(c5)CCC6)nc43)nn2)cc1	–
> 100	63	74	c1ccc(-c2ccc(Cn3cnc4c(NCc5cccc6ccccc56)nc(Oc5ccc6c(c5)CCC6)nc43)cc2)cc1	–
3.4	12	21	COC(=O)[C@H](Cc1ccccc1)Nc1nc(Oc2cccc3ccccc23)nc2c1ncn2Cc1ccc(-c2ccccc2)cc1	–
> 100	34	42	COc1ccc(-c2ccc(Cn3cnc4c(N[C@H](CO)Cc5ccccc5)nc(Oc5ccc6c(c5)CCC6)nc43)cc2)cc1	–
> 100	109	106	OC[C@H](Cc1ccccc1)Nc1nc(Oc2ccc3c(c2)CCC3)nc2c1ncn2CCOCc1ccccc1	–
> 100	50	60	c1ccc(CCNc2nc(Oc3ccc4c(c3)CCC4)nc3c2ncn3Cc2ccc(-c3ccccc3)cc2)cc1	–
> 100	32	50	OC[C@H](Cc1ccccc1)Nc1nc(Oc2ccc3c(c2)CCC3)nc2c1ncn2-c1ccc(-c2ccccc2)cc1	–
0.65	17	25	COC(=O)[C@H](Cc1ccccc1)Nc1nc(Oc2ccc3ccccc3c2)nc2c1ncn2Cc1ccc(-c2ccccc2)cc1	2
> 100	32	70	CC[C@@H](CO)Nc1nc(Oc2ccc3c(c2)OCO3)nc2c1ncn2Cc1ccc(-c2ccccc2)cc1	–
1.3	15	22	CC[C@@H](CO)Nc1nc(Oc2cccc3ccccc23)nc2c1ncn2Cc1ccc(-c2ccccc2)cc1	–
> 100	27	50	Cc1ccccc1Cn1cc(Cn2cnc3c(N[C@H](CO)Cc4ccccc4)nc(Oc4ccc5c(c4)CCC5)nc32)nn1	–
2.6	39	70	COc1nc(N[C@H](CO)Cc2ccccc2)c2ncn(Cc3ccc(-c4ccccc4)cc3)c2n1	–
1.1	18	31	COC(=O)[C@H](Cc1ccccc1)Nc1nc(Oc2ccc3c(c2)OCO3)nc2c1ncn2Cc1ccc(-c2ccccc2)cc1	–
> 100	62	93	OC[C@H](Cc1ccccc1)Nc1nc(Oc2ccc3c(c2)CCC3)nc2c1ncn2Cc1cn(Cc2ccccc2)nn1	–
> 100	31	53	c1ccc(-c2ccc(Cn3cnc4c(NCc5cccc6ccccc56)nc(Oc5ccc6ccccc6c5)nc43)cc2)cc1	–
